The source made the active and inactive calls. No cut-off for these calls is given here.
Key:
[1] = test system: Lactuca sativa; test: Effect on root elongation in Lactuca sativa (lettuce) at 10^-4 to 10^-9 M after 5 days relative to control; format: functional, organism-based
Outline: (§1)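 Lettuce seeds, 25 per 50 mm Petri dish on one Whatman No. 1 filter paper, with 2.5 mL test solution in 10 mM MES pH 6 (10^-4 M, diluted to 10^-9 M). Dishes were Parafilm-sealed and kept at 25 °C in the dark. Germination was scored daily for 5 days, then root/shoot lengths were measured on plants frozen at -20 °C. Four replicates, expressed as % difference from parallel control, with Student's t-test.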

[2] = test system: Allium cepa; test: Effect on seed germination in Allium cepa (onion) at 10^-4 to 10^-9 M after 7 days relative to control; format: functional, organism-based
Outline: (§2)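 Seeds (cress 3 days, tomato 5 days, onion 7 days), 25 per 90 mm Petri dish on one Whatman No. 1 filter paper, with 5 mL test solution in 10 mM MES pH 6 (10^-4 M, diluted to 10^-9 M). Dishes were sealed and kept at 25 °C in the dark. Germination was scored daily, then root/shoot lengths were taken after freezing at -20 °C. Four replicates, expressed as % difference from control, with t-test.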

[3] = test system: Solanum lycopersicum; test: Effect on seed germination in Solanum lycopersicum (tomato) at 10^-4 to 10^-9 M after 5 days relative to control; format: functional, organism-based; outline: as §2
[4] = test system: Lactuca sativa; test: Inhibition of seed germination in Lactuca sativa (lettuce) at 10^-9 M after 5 days relative to control; format: functional; conditions: 120 h; outline: as §1
[5] = test system: Lactuca sativa; test: Inhibition of seed germination in Lactuca sativa (lettuce) at 10^-4 to 10^-9 M after 5 days relative to control; format: functional; outline: as §1
[6] = test system: Lepidium sativum; test: Inhibition of shoot elongation in Lepidium sativum at 10^-4 to 10^-9 M after 3 days relative to control; format: functional; outline: as §2
[7] = test system: Lepidium sativum; test: Effect on root elongation in Lepidium sativum at 10^-4 to 10^-9 M after 3 days relative to control; format: functional, organism-based; outline: as §2
[8] = test system: Lepidium sativum; test: Effect on seed germination in Lepidium sativum at 10^-4 to 10^-9 M after 3 days relative to control; format: functional, organism-based; outline: as §2
[9] = test system: Allium cepa; test: Inhibition of shoot elongation in Allium cepa (onion) at 10^-4 to 10^-9 M after 7 days relative to control; format: functional, organism-based; outline: as §2
[10] = test system: Solanum lycopersicum; test: Inhibition of shoot elongation in Solanum lycopersicum (tomato) at 10^-4 to 10^-9 M after 5 days relative to control; format: functional, organism-based; outline: as §2
[11] = test system: Lactuca sativa; test: Inhibition of shoot elongation in Lactuca sativa (lettuce) at 10^-4 to 10^-9 M after 5 days relative to control; format: functional, organism-based; outline: as §1
[12] = test system: Allium cepa; test: Stimulation of shoot elongation in Allium cepa (onion) at 10^-4 to 10^-9 M after 7 days relative to control; format: functional, organism-based; outline: as §2
[13] = test system: Lactuca sativa; test: Stimulation of shoot elongation in Lactuca sativa (lettuce) at 10^-4 to 10^-9 M after 5 days relative to control; format: functional, organism-based; outline: as §1
[14] = test system: Solanum lycopersicum; test: Stimulation of shoot elongation in Solanum lycopersicum (tomato) at 10^-4 to 10^-9 M after 5 days relative to control; format: functional, organism-based; outline: as §2
[15] = test system: Allium cepa; test: Stimulation of root elongation in Allium cepa (onion) at 10^-4 to 10^-9 M after 7 days relative to control; format: functional, organism-based; outline: as §2
[16] = test system: Solanum lycopersicum; test: Effect on root elongation in Solanum lycopersicum (tomato) at 10^-4 to 10^-9 M after 5 days relative to control; format: functional, organism-based; outline: as §2

In the case of `COc1cc([C@@H]2c3cc(O)c(OC)cc3C[C@H](CO)[C@H]2CO)ccc1O` [(-)-ISOLARICIRESINOL], the Activity [1] is reported as “inactive”, the Activity [2] is reported as “inactive” and the Activity [3] is reported as “inactive”. For the same compound, the inhibition at 0.001 µM [4] was 50%, the inhibition [5] was “Active” and the “inhibition (INH)” value [6] was 30%. For the same compound, the Activity [7] was “inactive”, the Activity [8] was “inactive” and the inhibition [9] was “Active”. For the same compound, the inhibition [10] was “Active”, the inhibition [11] was “Active” and the Activity [12] was “Active”. For the same compound, the Activity [13] was “Active”, the Activity [14] was “Active” and the Activity [15] was “inactive”. The Activity [16] was “inactive”.

With `COc1cc(/C=C/C(=O)O)ccc1Oc1ccc(/C=C/C(=O)O)cc1OC` the Activity [1] was “inactive”, the Activity [2] was “inactive” and the Activity [3] was “inactive”. The inhibition [9] was “Active”, the inhibition [10] was “Active” and the inhibition [11] was “Active”. The Activity [12] was “Active”, the Activity [13] was “Active” and the Activity [14] was “Active”. For the same compound, the Activity [15] was “Active” and the Activity [16] was “inactive”.

In the case of `COc1cc([C@H](O)[C@@H](CO)Oc2c(OC)cc([C@@H]3Oc4c(OC)cc(/C=C/CO)cc4[C@H]3CO)cc2OC)ccc1O`, the Activity [1] is reported as “inactive”, the Activity [2] is reported as “inactive” and the Activity [3] is reported as “inactive”. The inhibition [5] was “Active”, the inhibition [9] was “Active” and the inhibition [10] was “Active”. For the same compound, the inhibition [11] was “Active”, the Activity [12] was “Active” and the Activity [13] was “Active”. The Activity [14] was “Active”, the Activity [15] was “Active” and the Activity [16] was “inactive”.

With `COc1cc(C[C@H]2CO[C@H](c3ccc(O)c(OC)c3)[C@H]2CO)ccc1O` (racemic) [LARICIRESINOL] the Activity [1] was “inactive”, the Activity [2] was “inactive” and the Activity [3] was “inactive”. The inhibition at 0.001 µM [4] was 75%, the inhibition [5] was “Active” and the “inhibition (INH)” value [6] was 30%. For the same compound, the Activity [7] was “inactive”, the Activity [8] was “inactive” and the inhibition [9] was “Active”. The inhibition [10] was “Active”, the inhibition [11] was “Active” and the Activity [12] was “Active”. For the same compound, the Activity [13] was “Active”, the Activity [14] was “Active” and the Activity [15] was “Active”. For the same compound, the Activity [16] was “inactive”.

`COc1cc([C@H](O)[C@@H](CO)Oc2ccc(/C=C/CO)cc2OC)ccc1O` (racemic) was tested, and the Activity [1] was “inactive”, the Activity [2] was “inactive” and the Activity [3] was “inactive”. For the same compound, the inhibition [5] was “Active”, the inhibition [9] was “Active” and the inhibition [10] was “Active”. For the same compound, the inhibition [11] was “Active”, the Activity [12] was “Active” and the Activity [13] was “Active”. For the same compound, the Activity [14] was “Active”, the Activity [15] was “Active” and the Activity [16] was “inactive”.

In the case of `CCC(CC)Nc1c([N+](=O)[O-])cc(C)c(C)c1[N+](=O)[O-]`, the Activity [1] is reported as “inactive”, the inhibition [5] is reported as “Active” and the Activity [13] is reported as “Active”.

`COc1cc([C@@H]2OC[C@H]3[C@@H]2CO[C@H]3c2ccc(O)c(OC)c2)ccc1O` was tested, and the Activity [1] was “inactive”, the Activity [2] was “inactive” and the Activity [3] was “inactive”. For the same compound, the inhibition [9] was “Active”, the inhibition [10] was “Active” and the inhibition [11] was “Active”. The Activity [12] was “Active”, the Activity [13] was “Active” and the Activity [14] was “Active”. For the same compound, the Activity [15] was “Active” and the Activity [16] was “inactive”.

For `COc1cc([C@H](O)[C@H](CO)Oc2c(OC)cc([C@@H]3OC[C@@H]4[C@H]3CO[C@H]4c3cc(OC)c(O[C@@H](CO)[C@@H](O)c4ccc(O)c(OC)c4)c(OC)c3)cc2OC)ccc1O`, the Activity [1] was “inactive”, the Activity [2] was “inactive” and the Activity [3] was “inactive”. For the same compound, the inhibition [5] was “Active”, the inhibition [9] was “Active” and the inhibition [10] was “Active”. The inhibition [11] was “Active”, the Activity [12] was “Active” and the Activity [13] was “Active”. For the same compound, the Activity [14] was “Active”, the Activity [15] was “Active” and the Activity [16] was “inactive”.

With `COc1cc([C@@H](O)[C@@H](CO)Oc2c(OC)cc(/C=C/CO)cc2OC)ccc1O` the Activity [1] was “inactive”, the Activity [2] was “inactive” and the Activity [3] was “inactive”. The inhibition [9] was “Active”, the inhibition [10] was “Active” and the inhibition [11] was “Active”. For the same compound, the Activity [12] was “Active”, the Activity [13] was “Active” and the Activity [14] was “Active”. For the same compound, the Activity [15] was “Active” and the Activity [16] was “inactive”.

In the case of `COc1cc(C[C@H]2CO[C@H](c3ccc(O[C@@H](CO)[C@@H](O)c4ccc(O)c(OC)c4)c(OC)c3)[C@H]2CO)ccc1O`, the Activity [1] is reported as “inactive”, the Activity [2] is reported as “inactive” and the Activity [3] is reported as “inactive”. For the same compound, the inhibition [5] was “Active”, the inhibition [9] was “Active” and the inhibition [10] was “Active”. The inhibition [11] was “Active”, the Activity [12] was “Active” and the Activity [13] was “Active”. The Activity [14] was “Active”, the Activity [15] was “Active” and the Activity [16] was “inactive”.

In the case of `COc1cc([C@@H](O)[C@H]2CO[C@H](c3ccc(O)c(OC)c3)[C@H]2CO)ccc1O`, the Activity [1] is reported as “inactive”, the Activity [2] is reported as “inactive” and the Activity [3] is reported as “inactive”. For the same compound, the inhibition [9] was “Active”, the inhibition [10] was “Active” and the inhibition [11] was “Active”. For the same compound, the Activity [12] was “Active”, the Activity [13] was “Active” and the Activity [14] was “Active”. For the same compound, the Activity [15] was “Active” and the Activity [16] was “inactive”.

For `O=C(O)CNCP(=O)(O)O`, the Activity [1] was “inactive”, the inhibition [5] was “Active” and the Activity [13] was “Active”.

`COc1cc(C[C@@H](CO)[C@H](CO)Cc2ccc(O)c(OC)c2)ccc1O` [(+)-SECOISOLARICIRESINOL] was tested, and the Activity [1] was “inactive”, the Activity [2] was “inactive” and the Activity [3] was “inactive”. The inhibition at 0.001 µM [4] was 50%, the inhibition [5] was “Active” and the inhibition [9] was “Active”. For the same compound, the inhibition [10] was “Active”, the inhibition [11] was “Active” and the Activity [12] was “Active”. For the same compound, the Activity [13] was “Active”, the Activity [14] was “Active” and the Activity [15] was “Active”. For the same compound, the Activity [16] was “inactive”.

`COc1cc([C@@H]2Oc3c(OC)cc(/C=C/CO)cc3[C@H]2CO)ccc1O` [DEHYDROCONIFERYL ALCOHOL] was tested, and the Activity [1] was “inactive”, the Activity [2] was “inactive” and the Activity [3] was “inactive”. The “inhibition (INH)” value [5] was 70%, the “inhibition (INH)” value [6] was 30% and the Activity [7] was “inactive”. The Activity [8] was “inactive”, the inhibition [9] was “Active” and the inhibition [10] was “Active”. The inhibition [11] was “Active”, the Activity [12] was “Active” and the Activity [13] was “Active”. The Activity [14] was “Active”, the Activity [15] was “Active” and the Activity [16] was “inactive”.

Reference: ChEMBL document CHEMBL3044706, “Lignans and neolignans from Brassica fruticulosa: effects on seed germination and plant growth” (2003)
